According to ChEMBL document CHEMBL1153230, “Synthesis and evaluation of 3-amino-6-aryl-pyridazines as selective CB(2) agonists for the treatment of inflammatory pain” (Bioorg Med Chem Lett, 2010):
≈ marks a conversion by molar mass, not a printed value. Calls of active or inactive are those of the source. No cut-off for these calls is given here.

Tests used:
Cannabinoid receptor 2 [1] = molecular target: T1, Cannabinoid receptor 2 (Homo sapiens, UniProt P34972); assay: Agonist activity at human CB2 receptor; type: functional
Method in brief: (§1)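 Agonist pEC50 and efficacy at human receptor. Efficacy is expressed as a percentage relative to HU210 efficacy. Values are the mean of at least two determinations.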

Cannabinoid receptor 1 [2] = molecular target: T2, Cannabinoid receptor 1 (Homo sapiens, UniProt P21554); assay: Agonist activity at human CB1 receptor; type: functional; method in brief: as §1
Cannabinoid receptor 2 [3] = molecular target: T1, Cannabinoid receptor 2; assay: Agonist activity at human CB2 receptor relative to HU210; type: functional; method in brief: as §1
Cannabinoid receptor 1 [4] = molecular target: T2, Cannabinoid receptor 1; assay: Agonist activity at human CB1 receptor relative to HU210; type: functional; method in brief: as §1
[5] = Blood clearance in rat at 1 mg/kg, iv; type: ADME, organism-based; set-up: dose 1 mg/kg, route intravenous
Method in brief: (§2)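 Rats given an intravenous infusion at a target dose of 1 mg free base/kg for pharmacokinetic parameters.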

[6] = Volume of distribution at steady state in rat at 1 mg/kg, iv; type: ADME, organism-based; set-up: dose 1 mg/kg, route intravenous; settings: in vivo, read-out: Vdss; method in brief: as §2
[7] = Half life in rat at 1 mg/kg, iv; type: ADME, organism-based; set-up: dose 1 mg/kg, route intravenous; settings: in vivo; method in brief: as §2
[8] = Cmax in rat at 3 mg/kg, po; type: ADME, organism-based; set-up: dose 3 mg/kg, route oral; settings: in vivo
Method in brief: (§3)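 Rats given a single oral dose by gastric gavage, formulated in 1% (w/v) aqueous methylcellulose, at a target dose of 3 mg/kg free base, for pharmacokinetic parameters.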

[9] = Tmax in rat at 3 mg/kg, po; type: ADME, organism-based; set-up: dose 3 mg/kg, route oral; settings: in vivo; method in brief: as §3
[10] = Oral bioavailability in rat at 3 mg/kg; type: ADME, organism-based; settings: in vivo; method in brief: as §3
[11] = Drug level in rat blood at 1 mg/kg, po after 1 hr; type: ADME, organism-based; set-up: dose 1 mg/kg, route oral
Method in brief: (§4)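 Rat blood and brain tissue samples taken from FCA weight-bearing study animals 1 h after a 1 mg/kg oral dose. Compound concentrations measured in each; brain:blood ratio derived from the two concentrations.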

[12] = Drug level in rat brain at 1 mg/kg, po after 1 hr; type: ADME, organism-based; set-up: dose 1 mg/kg, route oral; settings: read-out: Drug uptake; method in brief: as §4
[13] = Ratio of drug level in brain to blood in rat at 1 mg/kg, po; type: ADME, organism-based; set-up: dose 1 mg/kg, route oral; method in brief: as §4
Rattus norvegicus = assay: Toxicity in rat assessed as induction of hypothermia up to 300 mg/kg po; type: organism-based; set-up: dose 300 mg/kg, route oral; settings: in vivo
[14] = Cmax in rat brain at 6.6 uM; type: ADME, organism-based; set-up: dose 6.6 uM
Cannabinoid receptor 1 [15] = molecular target: T2, Cannabinoid receptor 1; assay: Agonist activity at human CB1 receptor up to 30 uM; type: functional
Method in brief: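 Human CB1 receptor agonist assay, tested at concentrations up to 30 µM (method per cited reference). Potency reported as pEC50. Efficacy is expressed as a percentage of the efficacy of the full agonist HU210. Values are the mean of at least two determinations.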

[16] = Aqueous solubility of the compound; type: physicochemical

T2 sequence (P21554 whole entry): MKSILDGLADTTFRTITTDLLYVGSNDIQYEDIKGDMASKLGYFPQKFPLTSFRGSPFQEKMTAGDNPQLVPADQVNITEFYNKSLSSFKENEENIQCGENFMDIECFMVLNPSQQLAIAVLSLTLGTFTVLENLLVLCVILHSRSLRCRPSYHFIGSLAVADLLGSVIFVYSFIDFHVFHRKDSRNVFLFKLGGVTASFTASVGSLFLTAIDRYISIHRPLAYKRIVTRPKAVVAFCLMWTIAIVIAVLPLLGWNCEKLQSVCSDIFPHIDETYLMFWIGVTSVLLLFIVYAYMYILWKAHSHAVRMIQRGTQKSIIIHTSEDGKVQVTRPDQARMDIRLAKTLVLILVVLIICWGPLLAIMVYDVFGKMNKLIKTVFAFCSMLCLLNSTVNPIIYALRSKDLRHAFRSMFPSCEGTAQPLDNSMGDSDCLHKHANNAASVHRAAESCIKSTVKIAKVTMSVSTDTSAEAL
T1 sequence (P34972 whole entry): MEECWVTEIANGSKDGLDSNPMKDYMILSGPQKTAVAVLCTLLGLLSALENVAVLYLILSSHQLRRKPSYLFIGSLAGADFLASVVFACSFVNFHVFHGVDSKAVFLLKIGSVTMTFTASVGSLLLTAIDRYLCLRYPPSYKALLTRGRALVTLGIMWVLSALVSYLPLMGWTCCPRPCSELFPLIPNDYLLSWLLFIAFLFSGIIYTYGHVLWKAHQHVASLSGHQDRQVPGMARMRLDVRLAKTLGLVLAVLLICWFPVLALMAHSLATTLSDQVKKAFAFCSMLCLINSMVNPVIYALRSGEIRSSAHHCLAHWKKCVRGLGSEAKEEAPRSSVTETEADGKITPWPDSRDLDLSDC

| Structure (SMILES) | EC50 (Cannabinoid receptor 2 [1]) [nM] | EC50 (Cannabinoid receptor 1 [2]) [µM] | Efficacy (Cannabinoid receptor 2 [3]) [%] | further results |
| --- | --- | --- | --- | --- |
| c1ccc(COc2cccc(-c3ccc(N4CCOCC4)nn3)c2)cc1 | > 31600 | > 31.6 | – | – |
| Clc1cccc(-c2ccc(N3CCCCC3)nn2)c1Cl | 6.31 | > 31.6 | 86 | – |
| c1ccc(COc2ccccc2-c2ccc(N3CCOCC3)nn2)cc1 | 631 | 3.98 | 45 | Efficacy (Cannabinoid receptor 1 [4]): 11% |
| O=S1(=O)CCN(c2ccc(-c3cccc(Cl)c3Cl)nn2)CC1 | 631 | > 31.6 | 89 | – |
| Cc1ccccc1-c1ccc(N2CCOCC2)nn1 | 7940 | > 31.6 | 38 | – |
| C[C@@H]1CC[C@H](C)N1c1ccc(-c2cc3ccccc3o2)nn1 | 158 | > 31.6 | 70 | – |
| FC(F)(F)c1cccc(-c2ccc(N3CCOCC3)nn2)c1 | 1000 | > 31.6 | 15 | – |
| C[C@@H]1C=C[C@H](C)N1c1ccc(-c2cccc(Cl)c2Cl)nn1 | 0.631 | 6.31 | 93 | Efficacy (Cannabinoid receptor 1 [4]): 21% |
| FC(F)(F)Oc1ccccc1-c1ccc(N2CCOCC2)nn1 | 1260 | > 31.6 | 55 | – |
| C[C@@H]1CC[C@H](C)N1c1ccc(-c2c[nH]c3ccccc23)nn1 | 251 | > 31.6 | 61 | – |
| C[C@@H]1CC[C@H](C)N1c1ccc(-c2cncc3ccccc23)nn1 | 10 | 7.94 | 85 | Efficacy (Cannabinoid receptor 1 [4]): 71%; clearance [5]: 57 mL/min/kg; Vd [6]: 1.7 L/kg; half-life [7]: 18 min; Cmax [8]: 340 nM; Tmax [9]: 54 min; bioavailability [10]: 26%; concentration at 1 h [11]: 300 nM; concentration at 1 h [12]: 500 nM; Kp [13]: 1; Activity (Rattus norvegicus): Toxic; Cmax at 6.6 µM [14]: 11 µM |
| FC(F)(F)c1ccccc1-c1ccc(N2CCOCC2)nn1 | 1260 | > 31.6 | 78 | – |
| Clc1cccc(-c2ccc(N3CCOCC3)nn2)c1Cl | 79.4 | > 31.6 | 76 | Activity (Cannabinoid receptor 1 [15]): inactive; solubility [16]: 6 µg/mL (≈ 19.3 µM) |
| Clc1ccc(Cl)c(-c2ccc(N3CCOCC3)nn2)c1 | 398 | > 31.6 | 39 | – |
| Clc1cccc(-c2ccc(NC3CCCCC3)nn2)c1Cl | 200 | > 31.6 | 69 | – |
| FC1(F)CCN(c2ccc(-c3cccc(Cl)c3Cl)nn2)CC1 | 15.8 | > 31.6 | 83 | – |
| COc1ccc(-c2ccc(N3CCOCC3)nn2)c(Cl)c1 | > 31600 | > 31.6 | – | – |
| C[C@@H]1CC[C@H](C)N1c1ccc(-c2cccc3ncccc23)nn1 | 200 | > 31.6 | 75 | – |

| Structure (SMILES) | EC50 (Cannabinoid receptor 2 [1]) [nM] | EC50 (Cannabinoid receptor 1 [2]) [µM] | Efficacy (Cannabinoid receptor 2 [3]) [%] | further results |
| --- | --- | --- | --- | --- |
| Clc1cccc(-c2ncc(N3CCOCC3)cn2)c1Cl | 50.1 | – | 92 | Activity (Cannabinoid receptor 1 [15]): inactive; solubility [16]: < 1 µg/mL |
| Clc1cccc(-c2cnc(N3CCOCC3)nc2)c1Cl | 200 | – | 67 | Activity (Cannabinoid receptor 1 [15]): inactive |
| Cc1cccc(-c2ccc(N3CCOCC3)nn2)c1C | 2000 | > 31.6 | 71 | – |
| Clc1cc(Cl)c(Cl)c(-c2ccc(N3CCOCC3)nn2)c1 | 50.1 | > 31.6 | 78 | – |
| C[C@@H]1CC[C@H](C)N1c1ccc(-c2cccc3cccnc23)nn1 | 79.4 | > 31.6 | 82 | – |
| Clc1cccc(-c2ccc(N3CCCC3)nn2)c1Cl | 25.1 | > 31.6 | 56 | – |
| Clc1ccccc1-c1ccc(N2CCOCC2)nn1 | 1580 | > 31.6 | 77 | – |
| Clc1cccc(-c2cnc(N3CCOCC3)nn2)c1Cl | 100 | – | 78 | Activity (Cannabinoid receptor 1 [15]): inactive |
| Clc1cccc(-c2cnc(N3CCOCC3)cn2)c1Cl | 39.8 | – | 89 | Activity (Cannabinoid receptor 1 [15]): inactive; solubility [16]: 1 µg/mL (≈ 3.22 µM) |
| Cc1ccc(-c2ccc(N3CCOCC3)nn2)c(Cl)c1 | > 31600 | > 31.6 | – | – |
| COc1ccccc1-c1ccc(N2CCOCC2)nn1 | 12600 | > 31.6 | 37 | – |
| Clc1cccc(-c2ccc(N3CCOCC3)cc2)c1Cl | 39.8 | – | 86 | Activity (Cannabinoid receptor 1 [15]): inactive |
| Clc1ccc(-c2ccc(N3CCOCC3)nn2)c(Cl)c1 | > 31600 | > 31.6 | – | – |
| Clc1cccc(-c2ccc(N3CCOCC3)nc2)c1Cl | – | – | – | Activity (Cannabinoid receptor 1 [15]): inactive |
| C[C@@H]1CC[C@H](C)N1c1ccc(-c2cccc3cnccc23)nn1 | 39.8 | 20 | 93 | Efficacy (Cannabinoid receptor 1 [4]): 52% |
| Clc1cccc(-c2ccc(NC3CCOCC3)nn2)c1Cl | > 31600 | > 31.6 | – | – |
| FC(F)(F)c1cccc(-c2ccc(N3CCOCC3)nn2)c1C(F)(F)F | 158 | > 31.6 | 75 | – |
| C[C@@H]1CC[C@H](C)N1c1ccc(-c2cccc(Cl)c2Cl)nn1 | 1.26 | 2.51 | 83 | Efficacy (Cannabinoid receptor 1 [4]): 57% |
